This is an account of results in ChEMBL document CHEMBL1130417 (J Med Chem, 1997).

The target in assay [1] is Opioid receptors; mu & delta (Rattus norvegicus) (UniProt P33533+P33535). Nature of the assay: Mu/delta inhibitory ratio of compound determined Rat brain receptors.
Assay [2] concerns the target Mu-type opioid receptor (Rattus norvegicus, UniProt P33535). Nature of the assay: Inhibition of radioligand [3H]DAMGO binding to rat brain Opioid receptor mu 1 […]. The procedure, abridged:
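Rat brain membranes were labelled with [3H]DAMGO (1–3 nM) for 4 h at 25 °C in 50 mM Tris-HCl pH 7.4 with protease inhibitor cocktail. Nonspecific binding was set with 20 μM levallorphan. Displacement used 8–10 drug concentrations, run twice, with drug diluted in Tris pH 7.4 containing 1 mg/mL BSA. IC50 and slope factor came from curve fitting.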

Assay [3] addresses Delta-type opioid receptor (Rattus norvegicus, UniProt P33533). The assay is described as follows: Inhibition of radioligand [3H]DADLE binding to rat brain Opioid receptor delta 1. The essentials: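 Rat brain membranes were labelled with [3H]DADLE (1.7–2.5 nM) for 3–4 h at 25 °C in Tris-HCl pH 7.4 with 100 mM choline chloride, 3 mM MnCl2, protease inhibitor cocktail and 100 nM DAMGO to block μ sites. Nonspecific binding was set with 20 μM levallorphan. Displacement used 8–10 drug concentrations, run twice. IC50 and slope factor came from curve fitting.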

In assay [4] the target is Mu-type opioid receptor (Cavia porcellus, UniProt P97266). The assay is described as follows: Agonist activity was evaluated in guinea pig ileum (GPI) preparations at Opioid receptor mu 1. Type of assay: functional, tissue-based. The procedure, abridged: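 Longitudinal muscle–myenteric plexus strips from male Hartley guinea pig ileum (250–500 g) were held in 37 °C oxygenated Krebs bicarbonate under 1 g tension.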

For assay [5], the target named is Delta-type opioid receptor (Mus musculus, UniProt P32300). Nature of the assay: Agonist activity was evaluated in mouse vas deferens (MVD) preparations at Opioid receptor delta 1. It is filed as functional. The essentials: (§1)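 Vas deferens from male ICR mice (25–40 g) was held in 37 °C oxygenated magnesium-free Krebs bicarbonate under 0.5 g tension. Tissue was field-stimulated at 0.1 Hz with 2-ms supramaximal pulses.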

The species named for assay [6] is Cavia porcellus. Nature of the assay: IC50 ratio on Mu receptor of GPI to the delta receptor MVD. The essentials:
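The ratio is guinea pig ileum IC50 divided by mouse vas deferens IC50. Both tissues were electrically stimulated at 0.1 Hz, the ileum with 0.4-ms and the vas deferens with 2-ms pulses, and exposed to cumulative agonist doses.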

Assay [7] is filed under the species Mus musculus. Nature of the assay: Agonist activity was evaluated in mouse vas deferens (MVD) preparations at opioid delta receptor. Type of assay: functional. The essentials: as §1

Several values for one entry are separate records, joined by “and”; a condition that tells them apart may be missing. Equal entries are not always repeated.

Chain of Mu-type opioid receptor (Rattus norvegicus, UniProt P33535) (P33535 whole entry): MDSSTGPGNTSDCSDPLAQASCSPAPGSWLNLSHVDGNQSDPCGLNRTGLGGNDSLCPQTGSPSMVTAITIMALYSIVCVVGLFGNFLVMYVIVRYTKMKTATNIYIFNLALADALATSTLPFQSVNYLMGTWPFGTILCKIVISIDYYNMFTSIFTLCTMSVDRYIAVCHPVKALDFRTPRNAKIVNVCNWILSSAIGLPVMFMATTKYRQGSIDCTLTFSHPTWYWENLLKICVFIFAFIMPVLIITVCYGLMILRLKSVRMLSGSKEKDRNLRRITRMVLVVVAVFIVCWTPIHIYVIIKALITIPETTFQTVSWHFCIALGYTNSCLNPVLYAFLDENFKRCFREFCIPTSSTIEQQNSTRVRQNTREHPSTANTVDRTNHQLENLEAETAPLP
Chain of Mu-type opioid receptor (Cavia porcellus, UniProt P97266) (P97266 whole entry): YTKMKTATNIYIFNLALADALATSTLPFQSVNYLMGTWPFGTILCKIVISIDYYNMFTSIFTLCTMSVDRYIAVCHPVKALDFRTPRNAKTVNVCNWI
Chain of Opioid receptors; mu & delta (Rattus norvegicus) (P33533 whole entry, looked up): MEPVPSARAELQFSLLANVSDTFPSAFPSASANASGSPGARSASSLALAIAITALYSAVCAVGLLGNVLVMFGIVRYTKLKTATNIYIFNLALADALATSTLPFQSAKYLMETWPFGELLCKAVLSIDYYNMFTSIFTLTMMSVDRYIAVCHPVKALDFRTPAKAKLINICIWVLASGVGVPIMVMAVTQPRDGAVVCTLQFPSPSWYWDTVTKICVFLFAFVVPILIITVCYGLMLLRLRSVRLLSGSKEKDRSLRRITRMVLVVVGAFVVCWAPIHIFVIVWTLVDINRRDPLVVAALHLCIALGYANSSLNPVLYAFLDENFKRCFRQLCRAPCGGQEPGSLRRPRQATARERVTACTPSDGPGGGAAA
Chain of Opioid receptors; mu & delta (Rattus norvegicus) (P33535 whole entry, looked up): as the sequence (P33535 whole entry) above
Chain of Delta-type opioid receptor (Rattus norvegicus, UniProt P33533) (P33533 whole entry): as the sequence (P33533 whole entry, looked up) above
Chain of Delta-type opioid receptor (Mus musculus, UniProt P32300) (P32300 whole entry): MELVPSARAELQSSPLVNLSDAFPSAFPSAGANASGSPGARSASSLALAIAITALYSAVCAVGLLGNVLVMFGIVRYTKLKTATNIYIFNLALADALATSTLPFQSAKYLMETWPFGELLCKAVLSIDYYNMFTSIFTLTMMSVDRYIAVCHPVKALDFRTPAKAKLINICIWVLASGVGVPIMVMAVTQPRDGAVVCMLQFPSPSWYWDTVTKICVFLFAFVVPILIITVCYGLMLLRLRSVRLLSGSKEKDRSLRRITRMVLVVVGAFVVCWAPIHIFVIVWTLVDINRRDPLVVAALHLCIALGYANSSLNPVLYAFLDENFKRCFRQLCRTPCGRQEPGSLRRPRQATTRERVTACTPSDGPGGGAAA

In the case of `C=CCN1C[C@H](C)N([C@@H](c2ccc(C(=O)N(CC)CC)cc2)c2cccc(F)c2)C[C@H]1C`, the Ratio in assay [1] is above 160. The figures for the IC50 in assay [2] and in assay [3] were above 10000 nM and 62.5 nM, respectively.

On to `C=CCN1C[C@H](C)N([C@@H](c2ccc(C(=O)N(CC)CC)cc2)c2cccc(I)c2)C[C@H]1C`, for which, in assay [1], the Ratio came to 82.2. In addition, the IC50 in assay [2] amounted to 3380 nM; in assay [3], 41.1 nM.

Consider `C=CCN1C[C@H](C)N([C@H](c2ccc(C(=O)N(CC)CC)cc2)c2cccc(I)c2)C[C@H]1C`, for which the IC50 was above 3000 nM in assay [4], 44.2 nM in assay [5], 1230 nM in assay [2] and 3.91 nM in assay [3]. Moreover, in assay [1], the Ratio stood at 314.

`C=CCN1C[C@H](C)N([C@@H](c2ccc(C(=O)N(CC)CC)cc2)c2cccc(O)c2)C[C@H]1C` showed an IC50 in assay [3] of 11.4 nM.

Turning to `C=CCN1C[C@@H](C)N([C@H](c2ccc(C(=O)N(CC)CC)cc2)c2cccc(F)c2)C[C@@H]1C` (single isomer, unassigned), the Ratio in assay [1] was above 2110. Further, the IC50 in assay [2] was above 10000 nM; in assay [3] it was 4.75 nM.

The molecule `C=CCN1C[C@@H](C)N([C@H](c2ccc(C(=O)N(CC)CC)cc2)c2cccc(O)c2)C[C@@H]1C` (single isomer, unassigned) yielded an IC50 in assay [3] of 1.74 nM. That is a single-digit nanomolar value.

For `CC(NC(=O)[C@@H](N)Cc1ccc(O)cc1)C(=O)N[C@@H](Cc1ccccc1)C(=O)N[C@@H](CC(=O)O)C(=O)N[C@H](C(=O)N[C@H](C(=O)NCC(N)=O)C(C)C)C(C)C` (single isomer, unassigned) [DELTORPHIN C], the IC50 in assay [4] turned out to be 15000 nM. That is a double-digit micromolar value.

In turn, `C=CCN1C[C@H](C)N([C@H](c2ccc(C(=O)N(CC)CC)cc2)c2cccc(O)c2)C[C@H]1C` (stereo in doubt; (+)-1) yielded an IC50 in assay [3] of 1.49 nM.

Consider `C=CCN1C[C@H](C)N([C@@H](c2ccccc2)c2ccc(C(=O)N(CC)CC)cc2)C[C@H]1C` (stereo in doubt; (+)-22) [listing 1 of 2 here], for which the results for the half-inhibitory concentration (IC50) in assay [4], in assay [2] and in assay [3] were 8580 nM, above 2500 nM and 0.94 nM, respectively.

For `C=CCN1C[C@H](C)N([C@@H](c2ccccc2)c2ccc(C(=O)N(CC)CC)cc2)C[C@H]1C` (stereo in doubt; (+)-22) [listing 2 of 2 here], the Ratio was above 2660 in assay [1] and 813 in assay [6].

For `C=CCN1C[C@H](C)N([C@H](c2ccc(C(=O)N(CC)CC)cc2)c2cccc(F)c2)C[C@H]1C` (stereo in doubt; (+)-23) [listing 1 of 2 here], the IC50 in assay [4] is 2600 nM; in assay [5], 9.77 nM and 10.3 nM; in assay [2], 1980 nM; in assay [3], 2.92 nM; in assay [7], 200 nM.

Regarding `C=CCN1C[C@H](C)N([C@H](c2ccc(C(=O)N(CC)CC)cc2)c2cccc(F)c2)C[C@H]1C` (stereo in doubt; (+)-23) [listing 2 of 2 here], the Ratio in assay [1] was 677; in assay [6], 265.

In assay [2], `C=CCN1C[C@H](C)N([C@@H](c2ccc(C(=O)N(CC)CC)cc2)c2cccc(OC)c2)C[C@H]1C` (stereo in doubt; (+)-25) came in with an IC50 of 5710 nM.

As to `C=CCN1C[C@H](C)N([C@H](c2ccccc2)c2ccc(C(=O)N(CC)CC)cc2)C[C@H]1C` (stereo in doubt; (+)-26) [listing 1 of 2 here], the IC50 in assay [2] is above 10000 nM; in assay [3], 60 nM.

For `C=CCN1C[C@H](C)N([C@H](c2ccccc2)c2ccc(C(=O)N(CC)CC)cc2)C[C@H]1C` (stereo in doubt; (+)-26) [listing 2 of 2 here], the Ratio in assay [1] is above 167.

`C=CCN1C[C@H](C)N([C@H](c2ccc(C(=O)N(CC)CC)cc2)c2cccc(O)c2)C[C@H]1C` (stereo in doubt; (-)-1) returned an IC50 in assay [3] of 58.3 nM.

In the case of `C=CCN1C[C@H](C)N([C@@H](c2ccccc2)c2ccc(C(=O)N(CC)CC)cc2)C[C@H]1C` (stereo in doubt; (-)-22) [listing 1 of 2 here], the results for the half-maximal inhibitory concentration (IC50) in assay [2] and in assay [3] were above 10000 nM and 852 nM, respectively.

Regarding `C=CCN1C[C@H](C)N([C@@H](c2ccccc2)c2ccc(C(=O)N(CC)CC)cc2)C[C@H]1C` (stereo in doubt; (-)-22) [listing 2 of 2 here], the Ratio in assay [1] was above 11.7.

In the case of `C=CCN1C[C@H](C)N([C@H](c2ccc(C(=O)N(CC)CC)cc2)c2cccc(F)c2)C[C@H]1C` (stereo in doubt; (-)-23) [listing 1 of 2 here], the figures for the IC50 in assay [2] and in assay [3] were above 10000 nM and 1380 nM, respectively.

As for `C=CCN1C[C@H](C)N([C@H](c2ccc(C(=O)N(CC)CC)cc2)c2cccc(F)c2)C[C@H]1C` (stereo in doubt; (-)-23) [listing 2 of 2 here], the Ratio in assay [1] was above 7.3.

`C=CCN1C[C@H](C)N([C@@H](c2ccc(C(=O)N(CC)CC)cc2)c2cccc(OC)c2)C[C@H]1C` (stereo in doubt; (-)-25): the concentration for half-maximal inhibition (IC50) in assay [4] came to 1520 nM; in assay [2], 9140 nM.

As for `C=CCN1C[C@H](C)N([C@H](c2ccccc2)c2ccc(C(=O)N(CC)CC)cc2)C[C@H]1C` (stereo in doubt; (-)-26) [listing 1 of 2 here], the IC50 worked out at 1780 nM in assay [4], 126 nM in assay [5], 8450 nM in assay [2] and 9.22 nM in assay [3].

`C=CCN1C[C@H](C)N([C@H](c2ccccc2)c2ccc(C(=O)N(CC)CC)cc2)C[C@H]1C` (stereo in doubt; (-)-26) [listing 2 of 2 here]: the Ratio in assay [1] was above 916.

The term IC50 denotes the point on the concentration scale where inhibition reaches its midpoint.
